For one data set, the target named is furin protease (Homo sapiens, UniProt P09958). The data set is described as follows: In vitro cleavage by furin protease. Format: in vitro ADME. As to conditions: Figure S1.
A short description of data set [1]: Glucose tolerance test after nasal administration in mice. The format is in vivo, WT C57BL/6 mice. As to conditions: systemic uptake monitored functionally by glucose-tolerance test. In outline: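 Male C57BL/6 mice (6-9 weeks; Nnt deletion), acclimatized 2 weeks, fasted 18 h, lightly isoflurane-anesthetized. 20 μL of test peptide or its glycolipid conjugate (various concentrations) or saline was dripped slowly into the nasal cavity. After 1 h, glucose 2 g/kg was injected (n = 2 each). Blood glucose was read by glucometer from ~5 μL tail-nick blood at set times, and AUC was calculated.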

Data on one substance can be found in PMC3929184 (Journal of controlled release : official journal of the …, 2013).

furin protease, sequence (P09958 108-794): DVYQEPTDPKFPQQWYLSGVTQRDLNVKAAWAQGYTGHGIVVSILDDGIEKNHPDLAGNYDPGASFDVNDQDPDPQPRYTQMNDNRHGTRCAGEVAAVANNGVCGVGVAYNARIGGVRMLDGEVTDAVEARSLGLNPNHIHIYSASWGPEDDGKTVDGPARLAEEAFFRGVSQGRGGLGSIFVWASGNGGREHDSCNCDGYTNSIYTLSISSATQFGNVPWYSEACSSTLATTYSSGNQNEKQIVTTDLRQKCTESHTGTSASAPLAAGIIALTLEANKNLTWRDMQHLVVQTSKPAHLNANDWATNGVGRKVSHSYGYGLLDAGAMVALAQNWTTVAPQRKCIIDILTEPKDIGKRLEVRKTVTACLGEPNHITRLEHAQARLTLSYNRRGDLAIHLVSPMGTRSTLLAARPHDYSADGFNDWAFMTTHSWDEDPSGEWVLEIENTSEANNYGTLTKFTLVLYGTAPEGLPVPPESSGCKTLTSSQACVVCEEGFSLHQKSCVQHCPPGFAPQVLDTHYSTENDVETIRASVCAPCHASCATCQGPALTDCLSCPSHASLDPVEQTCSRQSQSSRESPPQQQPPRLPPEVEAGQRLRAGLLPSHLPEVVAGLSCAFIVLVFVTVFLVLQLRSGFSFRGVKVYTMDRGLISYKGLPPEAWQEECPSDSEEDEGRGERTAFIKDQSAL

As for Glucagon-like peptide-1 [GLP-1*], the “Cleavage by the furin protease” value at furin protease is “resistant to cleavage”. For the same substance, the “Mucosal absorption after nasal application” value in data set [1] is “evidence for absorption”.
